test system: not listed separately; test: Dissociation constant, pKa of the compound; format: physicochemical

Row | SMILES | pKa
1 | O=C(O)c1cssc1=S | 2.8

test system: Rattus norvegicus; test: Ex vivo induction of NQO1 in Sprague-Dawley rat liver at 7.5 umol/kg/day, po for 10 days measured on day 11 relative to control; format: functional
How it was run: (§1)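 Organs taken from the same rats used for the bladder study: female Sprague-Dawley, compound at 7.5 µmol/kg/day by gavage or soya oil for 10 days, killed on day 11. GI contents rinsed out under cold water and tissues stored at −80°C. Homogenized in 0.2% Triton X-100 and centrifuged. Supernatant NQO1 activity measured by the Ernster method, expressed as treated/control.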

Row | SMILES | fold change (FC)
2 | S=c1ssc2c1CCC2 | 1.26
3 | S=c1ccss1 [DITHIOLETHIONE] | 1.3

test system: Rattus norvegicus; test: Ex vivo induction of NQO1 in Sprague-Dawley rat kidney at 7.5 umol/kg/day, po for 10 days measured on day 11 relative to control; format: functional; how it was run: as §1

Row | SMILES | fold change (FC)
4 | S=c1ssc2c1CCC2 | 1.87
5 | S=c1ccss1 [DITHIOLETHIONE] | 1.82

test system: Rattus norvegicus; test: Ex vivo induction of NQO1 in Sprague-Dawley rat lung at 7.5 umol/kg/day, po for 10 days measured on day 11 relative to control; format: functional; how it was run: as §1

Row | SMILES | fold change (FC)
6 | S=c1ssc2c1CCC2 | 1.26
7 | S=c1ccss1 [DITHIOLETHIONE] | 1.37

test system: Rattus norvegicus; test: Ex vivo induction of NQO1 in Sprague-Dawley rat duodenum at 7.5 umol/kg/day, po for 10 days measured on day 11 relative to control; format: functional; how it was run: as §1

Row | SMILES | fold change (FC)
8 | S=c1ssc2c1CCC2 | 2.82
9 | S=c1ccss1 [DITHIOLETHIONE] | 5.6

test system: Rattus norvegicus; test: Ex vivo induction of NQO1 in Sprague-Dawley rat jejunum at 7.5 umol/kg/day, po for 10 days measured on day 11 relative to control; format: functional; how it was run: as §1

Row | SMILES | fold change (FC)
10 | S=c1ssc2c1CCC2 | 1.44
11 | S=c1ccss1 [DITHIOLETHIONE] | 2.31

test system: Rattus norvegicus; test: Ex vivo induction of NQO1 in Sprague-Dawley rat ileum at 7.5 umol/kg/day, po for 10 days measured on day 11 relative to control; format: functional; how it was run: as §1

Row | SMILES | fold change (FC)
12 | S=c1ssc2c1CCC2 | 1.36
13 | S=c1ccss1 [DITHIOLETHIONE] | 1.76

test system: Rattus norvegicus; test: Ex vivo induction of NQO1 in Sprague-Dawley rat colon at 7.5 umol/kg/day, po for 10 days measured on day 11 relative to control; format: functional; how it was run: as §1

Row | SMILES | fold change (FC)
14 | S=c1ssc2c1CCC2 | 1.28
15 | S=c1ccss1 [DITHIOLETHIONE] | 1.81

test system: Rattus norvegicus; test: Ex vivo induction of NQO1 in Sprague-Dawley rat bladder at 7.5 umol/kg/day, po for 10 days measured on day 11 relative to control; format: functional
How it was run: (§2)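 Female Sprague-Dawley rats, 6 per group, gavaged with compound at 7.5 µmol/kg/day or soya oil for 10 days and killed on day 11. Bladder homogenized in ice-cold 0.2% Triton X-100 and cleared by centrifugation. NQO1 activity measured by the Ernster method, GST by the Habig method. Reported as treated/control mean ± SEM, ANOVA with Student-Newman-Keuls test.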

Row | SMILES | fold change (FC)
16 | S=c1ssc2c1CCC2 | 3.14
17 | S=c1ccss1 [DITHIOLETHIONE] | 2.78
18 | O=C(O)c1cssc1=S | 3.69

test system: Rattus norvegicus; test: Ex vivo induction of GST in Sprague-Dawley rat bladder at 7.5 umol/kg/day, po for 10 days measured on day 11 relative to control; format: functional; how it was run: as §2

Row | SMILES | fold change (FC)
19 | S=c1ssc2c1CCC2 | 1.68
20 | S=c1ccss1 [DITHIOLETHIONE] | 1.7
21 | O=C(O)c1cssc1=S | 2.11

test system: Rattus norvegicus; test: Ex vivo induction of NQO1 in Sprague-Dawley rat stomach at 7.5 umol/kg/day, po for 10 days measured on day 11 relative to control; format: functional; how it was run: as §1

Row | SMILES | fold change (FC)
22 | S=c1ssc2c1CCC2 | 3.55
23 | S=c1ccss1 [DITHIOLETHIONE] | 5.31

From ChEMBL document CHEMBL1177701, “Synthesis, biological evaluation, and structure-activity relationships of dithiolethiones as inducers of cytoprotective phase 2 enzymes” (J Med Chem, 2010)
